Laboratory results: ChEMBL document CHEMBL5046221, “Identification of Pyrimidine-Based Lead Compounds for Understudied Kinases Implicated in Driving Neurodegeneration” (J Med Chem, 2022)
Activity calls are given as the source filed them. No cut-off for these calls is given here.

How the values were obtained:
[1] = biological target: T1, Serine/threonine-protein kinase 17B (Homo sapiens) (UniProt O94768); assay: (§1) Inhibition of recombinant human DRAK2 using KKRPQRRYSNVF as substrate after 120 mins in presence of [gamma-33ATP] by scintillation counting based radiometry assay
T1 sequence (whole entry): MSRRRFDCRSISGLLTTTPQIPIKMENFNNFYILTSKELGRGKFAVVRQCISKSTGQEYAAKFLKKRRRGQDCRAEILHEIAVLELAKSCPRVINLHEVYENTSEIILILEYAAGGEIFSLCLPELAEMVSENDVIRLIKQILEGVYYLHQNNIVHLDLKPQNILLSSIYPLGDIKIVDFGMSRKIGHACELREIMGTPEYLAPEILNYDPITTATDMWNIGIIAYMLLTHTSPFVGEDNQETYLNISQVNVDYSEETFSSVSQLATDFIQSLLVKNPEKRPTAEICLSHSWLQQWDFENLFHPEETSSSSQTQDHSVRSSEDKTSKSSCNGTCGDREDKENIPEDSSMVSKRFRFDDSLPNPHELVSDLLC
In short: (§2)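 Eurofins radiometric enzymatic assay with ATP at Km for each kinase. IC50 was derived from a 9-point dose–response curve run in duplicate.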

[2] = biological target: T2, Serine/threonine-protein kinase 17A (Homo sapiens) (UniProt Q9UEE5); assay: (§3) Inhibition of recombinant human DRAK1 using KKLNRTLSFAEPG as substrate after 40 mins in presence of [gamma-33ATP] by scintillation counting based radiometry assay
T2 sequence (whole entry): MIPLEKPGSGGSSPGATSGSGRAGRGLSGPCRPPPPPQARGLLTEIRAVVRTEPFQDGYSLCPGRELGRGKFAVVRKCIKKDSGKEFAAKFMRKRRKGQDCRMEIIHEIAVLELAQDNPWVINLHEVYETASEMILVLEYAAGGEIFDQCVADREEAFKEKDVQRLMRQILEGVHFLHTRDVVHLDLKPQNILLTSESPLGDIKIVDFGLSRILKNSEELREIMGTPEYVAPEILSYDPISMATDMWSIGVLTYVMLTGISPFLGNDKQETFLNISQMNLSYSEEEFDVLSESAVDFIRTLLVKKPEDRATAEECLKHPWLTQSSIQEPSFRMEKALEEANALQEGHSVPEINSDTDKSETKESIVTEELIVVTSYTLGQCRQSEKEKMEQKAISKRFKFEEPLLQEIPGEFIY
In short: (§4)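 Eurofins radiometric kinase assay run at ATP equal to Km for each kinase. 9-point dose–response in duplicate gives the IC50.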

[3] = biological target: Serine/threonine-protein kinase MARK1 (Homo sapiens) (UniProt Q9P0L2); assay: Inhibition of recombinant human MARK1 (2 to end residues) using KKKVSRSGLYRSPSMPENLNRPR as substrate incubated for 40 mins in presence of [gamma-33ATP] by scintillation counting based radiometry assay; in short: as §2
[4] = biological target: MAP/microtubule affinity-regulating kinase 3 (Homo sapiens, UniProt P27448); assay: Displacement of tracer K9 from NLuc fused MARK3 (unknown origin) expressed in HEK293 cells by NanoBRET assay; format: cell-based
Sequence of MAP/microtubule affinity-regulating kinase 3 (P27448 whole entry, the tested form may be a part): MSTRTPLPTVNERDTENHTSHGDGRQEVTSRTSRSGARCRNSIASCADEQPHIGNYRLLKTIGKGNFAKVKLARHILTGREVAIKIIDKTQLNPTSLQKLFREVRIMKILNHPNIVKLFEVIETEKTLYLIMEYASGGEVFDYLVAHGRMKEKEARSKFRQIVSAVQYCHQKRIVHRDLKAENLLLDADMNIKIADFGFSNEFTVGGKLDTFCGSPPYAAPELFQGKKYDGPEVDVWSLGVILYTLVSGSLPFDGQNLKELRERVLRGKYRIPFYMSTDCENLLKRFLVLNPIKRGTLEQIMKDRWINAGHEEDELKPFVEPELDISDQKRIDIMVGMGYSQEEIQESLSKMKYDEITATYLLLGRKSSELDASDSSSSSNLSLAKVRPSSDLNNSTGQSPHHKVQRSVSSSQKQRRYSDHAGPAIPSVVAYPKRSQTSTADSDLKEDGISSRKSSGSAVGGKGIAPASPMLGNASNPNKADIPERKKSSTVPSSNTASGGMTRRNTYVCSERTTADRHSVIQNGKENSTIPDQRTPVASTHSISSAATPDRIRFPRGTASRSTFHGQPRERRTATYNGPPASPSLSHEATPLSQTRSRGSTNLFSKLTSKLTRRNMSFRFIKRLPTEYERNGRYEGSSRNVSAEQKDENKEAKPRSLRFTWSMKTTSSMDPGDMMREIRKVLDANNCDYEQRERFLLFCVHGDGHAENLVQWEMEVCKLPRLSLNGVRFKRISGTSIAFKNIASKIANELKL

[5] = biological target: T3, Serine/threonine-protein kinase 17A (Homo sapiens, UniProt Q9UEE5); assay: Displacement of tracer K9 from NLuc fused DRAK1 (unknown origin) expressed in HEK293 cells by NanoBRET assay; format: cell-based
T3 sequence (Q9UEE5 whole entry): T2 sequence (whole entry)

[6] = biological target: AP2-associated protein kinase 1 (Homo sapiens, UniProt Q2M2I8); assay: Inhibition of human AAK1 using peptide as substrate incubated for 120 mins in presence of [gamma-33ATP] by scintillation counting based radiometry assay; in short: as §4
[7] = biological target: T4, Serine/threonine-protein kinase TBK1 (Homo sapiens, UniProt Q9UHD2); assay: Displacement of tracer K5 from NLuc fused TBK1 (unknown origin) expressed in HEK293 cells by NanoBRET assay; format: cell-based
T4 sequence (Q9UHD2 whole entry): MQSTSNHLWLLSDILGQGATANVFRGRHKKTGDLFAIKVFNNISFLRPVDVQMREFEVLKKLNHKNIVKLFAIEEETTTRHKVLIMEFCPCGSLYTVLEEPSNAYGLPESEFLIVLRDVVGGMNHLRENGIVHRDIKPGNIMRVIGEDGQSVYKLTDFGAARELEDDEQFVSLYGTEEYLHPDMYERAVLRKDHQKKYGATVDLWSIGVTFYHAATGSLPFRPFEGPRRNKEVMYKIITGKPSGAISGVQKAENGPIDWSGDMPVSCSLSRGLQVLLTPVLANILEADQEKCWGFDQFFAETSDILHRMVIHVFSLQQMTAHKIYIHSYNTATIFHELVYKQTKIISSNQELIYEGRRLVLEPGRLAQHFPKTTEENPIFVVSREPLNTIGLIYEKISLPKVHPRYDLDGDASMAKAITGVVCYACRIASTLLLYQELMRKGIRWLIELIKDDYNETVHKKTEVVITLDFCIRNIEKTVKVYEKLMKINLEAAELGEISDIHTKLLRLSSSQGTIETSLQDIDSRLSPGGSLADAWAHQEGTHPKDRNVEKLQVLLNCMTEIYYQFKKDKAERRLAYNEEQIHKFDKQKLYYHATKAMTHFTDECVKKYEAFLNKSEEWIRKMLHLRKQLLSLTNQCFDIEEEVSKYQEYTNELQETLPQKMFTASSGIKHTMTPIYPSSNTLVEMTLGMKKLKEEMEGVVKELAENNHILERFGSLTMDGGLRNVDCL
In short: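 HEK293 cells grown in DMEM with 10% FBS at 37 °C, 5% CO2. NanoBRET assay run in dose–response per manufacturer's protocol with tracer K-5 at 0.5 μM. SEM calculated for assays run more than once.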

[8] = biological target: T5, MAP/microtubule affinity-regulating kinase 4 (Homo sapiens, UniProt Q96L34); assay: Displacement of tracer K5 from NLuc fused MARK4 (unknown origin) expressed in HEK293 cells by NanoBRET assay; format: cell-based
T5 sequence (Q96L34 whole entry): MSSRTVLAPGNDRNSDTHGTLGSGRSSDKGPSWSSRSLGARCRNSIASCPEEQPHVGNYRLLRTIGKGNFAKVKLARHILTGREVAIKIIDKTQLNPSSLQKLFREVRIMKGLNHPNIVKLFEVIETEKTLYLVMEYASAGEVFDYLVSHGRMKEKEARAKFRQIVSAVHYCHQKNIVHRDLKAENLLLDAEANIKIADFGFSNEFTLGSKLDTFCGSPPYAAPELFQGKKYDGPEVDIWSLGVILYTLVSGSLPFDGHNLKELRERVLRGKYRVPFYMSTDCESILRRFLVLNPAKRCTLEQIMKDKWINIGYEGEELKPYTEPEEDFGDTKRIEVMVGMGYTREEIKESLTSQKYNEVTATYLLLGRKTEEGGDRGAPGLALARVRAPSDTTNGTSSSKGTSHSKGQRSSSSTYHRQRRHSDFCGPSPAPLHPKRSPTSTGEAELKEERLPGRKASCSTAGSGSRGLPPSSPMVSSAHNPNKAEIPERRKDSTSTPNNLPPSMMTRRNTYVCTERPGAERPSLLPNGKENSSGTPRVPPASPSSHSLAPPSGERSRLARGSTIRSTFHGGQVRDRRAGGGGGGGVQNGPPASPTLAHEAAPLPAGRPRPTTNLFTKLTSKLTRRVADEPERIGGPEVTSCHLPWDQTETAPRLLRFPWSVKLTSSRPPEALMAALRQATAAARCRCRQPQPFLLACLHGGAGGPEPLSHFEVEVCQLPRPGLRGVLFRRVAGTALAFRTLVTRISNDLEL

[9] = Kinetic solubility of compound in PBS at pH 7.4 incubated for 24 hrs by chemiluminscent nitrogen detection method; format: physicochemical; details: buffer, pH 7.4, 24 h
In short: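 Filtrates were quantified by total chemiluminescent nitrogen determination against a calibration curve, with correction for background nitrogen from DMSO and medium.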

[10] = Effective permeability in PBS at 7.4 incubated for 5 hrs by PAMPA analysis; format: ADME; details: pH 7.4, 5 h
In short: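 PAMPA: DMSO stocks were diluted in PBS pH 7.4 and placed in the donor compartment, with PBS pH 7.4 in the acceptor, for 5 h. Both compartments were quantified by CLND against a calibration curve, with background nitrogen correction. Effective permeability was calculated from donor and acceptor concentrations using measured rather than assumed solubility.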

[11] = biological target: Serine/threonine-protein kinase 17B (Homo sapiens, UniProt O94768); assay: as §1; in short: as §2
[12] = biological target: BMP-2-inducible protein kinase (Homo sapiens, UniProt Q9NSY1); assay: Residual activity of human BMP2K at 1 uM using peptide as substrate incubated for 120 mins in presence of [gamma-33P-ATP] by radiometric scintillation assay relative to control
Sequence of BMP-2-inducible protein kinase (Q9NSY1 whole entry, looked up): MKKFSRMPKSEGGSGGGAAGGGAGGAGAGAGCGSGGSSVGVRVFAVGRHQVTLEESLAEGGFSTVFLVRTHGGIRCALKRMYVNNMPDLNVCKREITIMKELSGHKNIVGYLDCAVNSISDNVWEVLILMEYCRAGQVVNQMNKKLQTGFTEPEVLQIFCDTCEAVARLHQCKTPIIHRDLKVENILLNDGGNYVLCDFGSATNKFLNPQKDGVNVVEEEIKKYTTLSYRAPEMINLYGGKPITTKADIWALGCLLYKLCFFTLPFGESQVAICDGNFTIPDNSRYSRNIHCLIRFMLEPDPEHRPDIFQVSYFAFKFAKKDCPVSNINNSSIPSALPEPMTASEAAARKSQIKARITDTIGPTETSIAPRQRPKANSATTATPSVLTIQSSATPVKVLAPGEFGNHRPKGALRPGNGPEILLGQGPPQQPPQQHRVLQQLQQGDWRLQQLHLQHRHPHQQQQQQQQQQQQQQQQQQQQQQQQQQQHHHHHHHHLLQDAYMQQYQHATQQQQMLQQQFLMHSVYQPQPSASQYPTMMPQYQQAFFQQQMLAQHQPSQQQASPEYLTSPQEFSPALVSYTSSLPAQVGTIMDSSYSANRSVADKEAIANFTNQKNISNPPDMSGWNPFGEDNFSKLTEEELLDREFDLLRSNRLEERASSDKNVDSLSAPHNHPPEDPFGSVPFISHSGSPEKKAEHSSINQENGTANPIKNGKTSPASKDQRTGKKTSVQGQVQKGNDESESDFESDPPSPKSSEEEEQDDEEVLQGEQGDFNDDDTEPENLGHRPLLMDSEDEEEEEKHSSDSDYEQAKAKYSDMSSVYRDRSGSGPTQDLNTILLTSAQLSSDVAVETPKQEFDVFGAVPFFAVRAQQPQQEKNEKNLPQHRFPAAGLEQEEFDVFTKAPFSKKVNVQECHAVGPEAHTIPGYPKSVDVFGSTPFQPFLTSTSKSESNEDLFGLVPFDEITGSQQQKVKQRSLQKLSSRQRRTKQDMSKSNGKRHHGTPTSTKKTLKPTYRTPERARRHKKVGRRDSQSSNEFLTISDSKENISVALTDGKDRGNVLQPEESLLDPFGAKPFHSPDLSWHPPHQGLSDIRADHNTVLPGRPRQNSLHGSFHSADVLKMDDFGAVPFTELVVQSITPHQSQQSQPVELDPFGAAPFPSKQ

[13] = biological target: Non-receptor tyrosine-protein kinase TYK2 (Homo sapiens, UniProt P29597); assay: Inhibition of human TYK2 (875 to end residues) using GGMEDIYFEFMGGKKK as substrate measured after 40 mins in presence of [gamma33P]ATP by radiometric scintillation counting method; in short: as §2
Sequence of Non-receptor tyrosine-protein kinase TYK2 (P29597 whole entry): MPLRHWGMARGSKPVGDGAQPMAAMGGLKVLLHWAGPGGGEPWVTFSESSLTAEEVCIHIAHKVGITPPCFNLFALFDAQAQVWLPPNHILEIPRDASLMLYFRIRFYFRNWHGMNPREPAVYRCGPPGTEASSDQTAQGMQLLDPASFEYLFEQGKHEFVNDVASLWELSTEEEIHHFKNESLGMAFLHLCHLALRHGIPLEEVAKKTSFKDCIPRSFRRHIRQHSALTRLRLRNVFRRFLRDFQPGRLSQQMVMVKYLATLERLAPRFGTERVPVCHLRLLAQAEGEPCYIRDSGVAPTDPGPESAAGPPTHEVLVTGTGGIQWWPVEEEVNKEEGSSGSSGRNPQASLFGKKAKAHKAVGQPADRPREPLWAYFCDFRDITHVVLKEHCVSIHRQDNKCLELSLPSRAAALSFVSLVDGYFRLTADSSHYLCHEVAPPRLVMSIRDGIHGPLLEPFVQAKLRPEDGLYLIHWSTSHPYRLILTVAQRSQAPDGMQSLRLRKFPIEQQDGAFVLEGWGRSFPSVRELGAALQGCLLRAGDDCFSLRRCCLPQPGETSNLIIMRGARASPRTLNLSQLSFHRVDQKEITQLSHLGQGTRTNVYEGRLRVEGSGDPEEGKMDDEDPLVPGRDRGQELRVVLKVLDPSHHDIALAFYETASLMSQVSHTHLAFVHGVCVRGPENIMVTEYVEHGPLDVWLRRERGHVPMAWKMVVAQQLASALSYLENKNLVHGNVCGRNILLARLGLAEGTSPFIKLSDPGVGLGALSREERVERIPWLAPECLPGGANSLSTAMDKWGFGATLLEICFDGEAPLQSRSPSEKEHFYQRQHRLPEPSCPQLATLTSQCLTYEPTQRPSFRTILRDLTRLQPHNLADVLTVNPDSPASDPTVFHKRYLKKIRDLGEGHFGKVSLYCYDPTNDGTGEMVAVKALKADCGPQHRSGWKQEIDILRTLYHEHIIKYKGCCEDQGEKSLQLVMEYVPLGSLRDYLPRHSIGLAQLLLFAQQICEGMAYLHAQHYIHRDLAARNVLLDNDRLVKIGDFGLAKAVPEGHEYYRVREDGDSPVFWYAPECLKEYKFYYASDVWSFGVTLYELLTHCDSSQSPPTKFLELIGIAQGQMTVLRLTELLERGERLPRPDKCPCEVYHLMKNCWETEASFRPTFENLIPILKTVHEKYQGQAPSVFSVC

[14] = biological target: T3, Serine/threonine-protein kinase 17A; assay: as §3; in short: as §4
[15] = biological target: Serine/threonine-protein kinase SIK2 (Homo sapiens, UniProt Q9H0K1); assay: Inhibition of recombinant human SIK2 (1 to 276 residues) using KKKVSRSGLYRSPSMPENLNRPR as substrate measured after 40 mins in presence of [gamma33P]ATP by radiometric scintillation counting method; in short: as §4
Sequence of Serine/threonine-protein kinase SIK2 (Q9H0K1 whole entry, the tested form may be a part): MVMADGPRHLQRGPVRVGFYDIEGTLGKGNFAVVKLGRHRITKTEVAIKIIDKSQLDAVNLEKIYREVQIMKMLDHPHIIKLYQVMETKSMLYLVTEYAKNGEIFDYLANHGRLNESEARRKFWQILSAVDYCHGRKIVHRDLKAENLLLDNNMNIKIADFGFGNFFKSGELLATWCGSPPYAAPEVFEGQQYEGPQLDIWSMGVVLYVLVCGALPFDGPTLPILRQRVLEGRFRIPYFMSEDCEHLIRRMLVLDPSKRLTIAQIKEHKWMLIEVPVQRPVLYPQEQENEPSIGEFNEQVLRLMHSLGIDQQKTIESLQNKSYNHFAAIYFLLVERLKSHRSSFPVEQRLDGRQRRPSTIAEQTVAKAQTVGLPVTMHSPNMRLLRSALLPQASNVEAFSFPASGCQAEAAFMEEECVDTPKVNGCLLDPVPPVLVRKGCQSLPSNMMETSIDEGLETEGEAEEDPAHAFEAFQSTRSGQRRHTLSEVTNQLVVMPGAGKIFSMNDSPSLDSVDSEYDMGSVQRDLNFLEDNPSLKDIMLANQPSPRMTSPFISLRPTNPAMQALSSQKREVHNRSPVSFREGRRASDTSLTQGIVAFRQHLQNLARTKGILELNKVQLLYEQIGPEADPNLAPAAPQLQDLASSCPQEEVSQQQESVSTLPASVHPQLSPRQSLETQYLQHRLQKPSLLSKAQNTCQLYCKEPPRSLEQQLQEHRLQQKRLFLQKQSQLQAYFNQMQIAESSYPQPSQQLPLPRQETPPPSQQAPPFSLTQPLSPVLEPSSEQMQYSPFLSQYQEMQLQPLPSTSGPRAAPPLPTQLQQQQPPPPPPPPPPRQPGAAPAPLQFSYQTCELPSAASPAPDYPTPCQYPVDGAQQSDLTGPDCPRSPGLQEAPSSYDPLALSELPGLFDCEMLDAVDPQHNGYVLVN

[16] = biological target: MAP kinase-interacting serine/threonine-protein kinase 2 (Homo sapiens, UniProt Q9HBH9); assay: Inhibition of full length recombinant human MKNK2 using myelin basic protein as substrate incubated for 40 mins in presence of [gamma-33P-ATP] by radiometric scintillation assay; in short: as §4
Sequence of MAP kinase-interacting serine/threonine-protein kinase 2 (Q9HBH9 whole entry): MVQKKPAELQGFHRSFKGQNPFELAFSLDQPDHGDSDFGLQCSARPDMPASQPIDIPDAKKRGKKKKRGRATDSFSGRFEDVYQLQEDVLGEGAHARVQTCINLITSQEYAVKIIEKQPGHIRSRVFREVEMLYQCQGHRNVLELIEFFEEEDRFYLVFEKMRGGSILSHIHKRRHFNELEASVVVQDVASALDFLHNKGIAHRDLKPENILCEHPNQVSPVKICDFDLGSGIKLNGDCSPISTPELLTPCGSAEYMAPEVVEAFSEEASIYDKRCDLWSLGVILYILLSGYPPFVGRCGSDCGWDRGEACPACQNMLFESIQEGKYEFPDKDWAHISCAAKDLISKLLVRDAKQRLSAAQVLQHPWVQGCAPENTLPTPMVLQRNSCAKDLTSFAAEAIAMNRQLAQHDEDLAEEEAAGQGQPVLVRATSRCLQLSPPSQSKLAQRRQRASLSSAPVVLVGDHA

Compound	inhibition [1]	inhibition [2]	inhibition [3]	IC50 [4]	IC50 [5]	inhibition [6]	IC50 [7]	IC50 [8]	Kinetic solubility [9]	Peff [10]	IC50 [11]	% control [12]	IC50 [13]	IC50 [14]	IC50 [15]	IC50 [16]	IC50 [6]
Cc1nn(CC(F)(F)F)cc1Nc1ncc(Br)c(NCCCNC(=O)C2CCC2)n1	Active	Active	Active	> 10 µM	0.126 µM	Active	0.321 µM	3.54 µM	40.3 µM	3.73 10^-6 cm/s	–	–	–	–	–	–	–
O=C(NCCCNc1ccnc(Nc2cccc(NC(=O)N3CCCC3)c2)n1)C1CCC1	–	–	–	> 10 µM	2.31 µM	–	> 10 µM	> 10 µM	169 µM	8.24 10^-8cm/s	0.161 µM	56%	0.72 µM	0.325 µM	0.481 µM	0.769 µM	0.39 µM
